Tests used:
[1] = test system: Rattus norvegicus; assay: The percent fall in systolic blood pressure at 1.5 / 4 hr after peroral administration of 50 mg/kg in DOCA/saline hypertensive rats at 24 hr; Non significant; type: functional, organism-based; parameters: dose 50 mg/kg; settings: Artery, at 50 mg/kg
[2] = test system: Rattus norvegicus; assay: The percent fall in systolic blood pressure at 1.5 / 4 h after peroral administration of 50 mg/kg in DOCA/saline hypertensive rats at 2 hr; type: functional, Artery; settings: route oral
[3] = test system: Rattus norvegicus; assay: The percent fall in systolic blood pressure at 1.5 / 4 hr after peroral administration of 50 mg/kg in DOCA/saline hypertensive rats at 6 hr; type: functional, Artery; settings: route oral
[4] = test system: Rattus norvegicus; assay: Starting systolic blood pressure at dose of 50 mg/kg in rat; type: functional, Artery
Summary of the method: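 Mean systolic blood pressure before dosing for each group of four DOCA/saline hypertensive rats given 50 mg/kg orally. It indicates how far hypertension was established.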

[5] = test system: Rattus norvegicus; assay: Percent fall in systolic blood pressure at 1.5 / 4 hr after peroral administration of 50 mg/kg in DOCA/saline hypertensive rats at 6 h; Non significant; type: functional, organism-based; parameters: dose 50 mg/kg; settings: Artery, at 50 mg/kg
[6] = test system: Rattus norvegicus; assay: The percent fall in systolic blood pressure at 1.5 / 4 hr after peroral administration of 50 mg/kg in DOCA/saline hypertensive rats at 2 hr; Non significant; type: functional, organism-based; parameters: dose 50 mg/kg; settings: Artery, at 50 mg/kg
[7] = test system: Rattus norvegicus; assay: The percent fall in systolic blood pressure at 1.5 / 4 hr after peroral administration of 40 mg/kg in conscious renal hypertensive rats (RHR).; type: functional, Artery; settings: route oral
Summary of the method: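 Conscious renal hypertensive rats, four per group, dosed orally. Starting systolic pressures were 160–200 mmHg. Percentage fall in systolic pressure was taken at 1.5 and/or 4 h after dosing. Falls under 10% were scored as ±.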

SMILES	Fall [1]	Fall [2]	Fall [3]	SP [4]	Fall [5]	SP ([4]; 50 mg/kg)	Fall [6]	Activity [7]
Cn1cc(CCN2CCC(NC(=O)NC(=O)c3ccccc3)CC2)c2ccccc21	Not significant	26%	28%	172 mmHg	–	–	–	–
O=C(NC(=O)c1ccccc1)NC1CCN(CC(=O)c2ccccc2)CC1	Not significant	-23%	–	166 mmHg	Not significant	–	–	–
O=C(Nc1ccccc1)NC1CCN(CC(O)C2COc3ccccc3O2)CC1 (stereo in doubt; 30) [listing 1 of 2 here]	–	–	–	–	–	182 mmHg	–	–
O=C(NC(=O)c1ccccc1)NC1CCN(CC(O)C2COc3ccccc3O2)CC1 (stereo in doubt; 29) [listing 1 of 2 here]	–	–	–	–	–	178 mmHg	–	–
COc1ccc(C(=O)NC(=O)NC2CCN(CC(O)COc3ccccc3OC)CC2)cc1 (centres undefined)	Not significant	–	–	162 mmHg	Not significant	–	Not significant	–
O=C(NC1CCCCC1)NC1CCN(CCc2c[nH]c3ccccc23)CC1	Not significant	15%	–	176 mmHg	Not significant	–	–	–
O=C(Nc1ccccc1)NC1CCN(CC(O)C2COc3ccccc3O2)CC1 (stereo in doubt; 31) [listing 1 of 2 here]	Not significant	–	–	–	Not significant	–	–	–
COc1ccc(NC(=O)NC2CCN(CCCC(=O)c3ccccc3)CC2)cc1	–	–	–	–	–	–	–	<10
O=C(Nc1ccccc1C(F)(F)F)NC1CCN(CCc2c[nH]c3ccccc23)CC1	–	–	–	–	–	–	–	<10
OC(CN1CCC(/N=C(\S)Nc2ccccc2)CC1)C1COc2ccccc2O1 (centres undefined)	Not significant	26%	–	182 mmHg	Not significant	–	–	–
O=C(Nc1ccccc1)NC1CCN(CC(O)C2COc3ccccc3O2)CC1 (stereo in doubt; 30) [listing 2 of 2 here]	Not significant	–	–	–	Not significant	–	Not significant	–
O=C(Nc1ccc(Cl)c(Cl)c1)NC1CCN(CCc2c[nH]c3ccccc23)CC1	–	–	–	–	–	–	–	15
O=C(Nc1cccc(C(F)(F)F)c1)NC1CCN(CCCC(=O)c2ccccc2)CC1	Not significant	–	–	177 mmHg	Not significant	–	Not significant	–
O=C(Nc1ccc(Cl)cc1)NC1CCN(CC(O)C2COc3ccccc3O2)CC1 (centres undefined)	Not significant	–	–	178 mmHg	Not significant	–	Not significant	–
O=C(NC(=O)c1ccccc1)NC1CCN(CCCC(=O)c2c[nH]c3ccccc23)CC1	Not significant	16%	–	187 mmHg	Not significant	–	–	–
COc1ccccc1OCC(O)CN1CCC(NC(=O)NC(=O)c2ccc(F)cc2)CC1 (centres undefined)	Not significant	–	–	196 mmHg	Not significant	–	Not significant	–
O=C(NC(=O)c1ccccc1)NC1CCN(CC(O)C2COc3ccccc3O2)CC1 (stereo in doubt; 28) [listing 1 of 2 here]	–	–	–	–	–	174 mmHg	–	–
S=C(Nc1ccccc1)NC1CCN(CCc2c[nH]c3ccccc23)CC1	–	–	–	–	–	–	–	21
O=C(NC(=O)c1ccccc1)NC1CCN(CC(O)C2COc3ccccc3O2)CC1 (stereo in doubt; 28) [listing 2 of 2 here]	Not significant	–	–	–	Not significant	–	Not significant	–
O=C(Nc1ccccc1)NC1CCN(CC(O)COc2cccc3ccccc23)CC1 (centres undefined)	Not significant	–	–	170 mmHg	Not significant	–	Not significant	–
O=C(NC(=O)c1ccccc1)NC1CCN(CCc2ccccc2)CC1	Not significant	–	–	180 mmHg	Not significant	–	Not significant	–
Cc1cccc(C)c1NC(=O)NC1CCN(CCCC(=O)c2ccccc2)CC1	–	–	–	–	–	–	–	<10
CN(C(=O)NC(=O)c1ccccc1)C1CCN(CCc2c[nH]c3ccccc23)CC1	Not significant	40%	–	186 mmHg	Not significant	–	–	–
COc1ccc(NC(=O)NC2CCN(CC(O)C3COc4ccccc4O3)CC2)cc1 (centres undefined)	Not significant	17%	–	190 mmHg	Not significant	–	–	–
O=C(NC(=S)NC1CCN(CCc2c[nH]c3ccccc23)CC1)c1ccccc1	Not significant	–	–	200 mmHg	Not significant	–	Not significant	–
CCN(C(=O)Nc1ccccc1)C1CCN(CCc2c[nH]c3ccccc23)CC1	Not significant	–	–	170 mmHg	Not significant	–	Not significant	–

SMILES	Fall [1]	Fall [2]	Fall [3]	SP [4]	Fall [5]	SP ([4]; 50 mg/kg)	Fall [6]	Activity [7]
COc1ccccc1OCC(O)CN1CCC(NC(=O)NC(=O)c2ccccc2)CC1 (centres undefined)	Not significant	17%	–	189 mmHg	Not significant	–	–	–
O=C(NC(=O)c1ccccc1)NC1CCN(CCCc2c[nH]c3ccccc23)CC1	Not significant	–	–	191 mmHg	Not significant	–	Not significant	–
O=C(Nc1ccccc1)NC1CCN(CCc2c[nH]c3ccccc23)CC1	–	–	–	–	–	–	–	29
O=C(Nc1ccc(Cl)cc1)NC1CCN(CCc2c[nH]c3ccccc23)CC1	–	–	–	–	–	–	–	21
O=C(NC(=O)c1ccccc1)NC1CCN(CC(O)COc2cccc3ccccc23)CC1 (centres undefined)	Not significant	–	–	185 mmHg	Not significant	–	Not significant	–
CC(=O)Nc1ccc(OCC(O)CN2CCC(NC(=O)NC(=O)c3ccccc3)CC2)cc1 (centres undefined)	Not significant	–	–	179 mmHg	Not significant	–	Not significant	–
O=C(NC(=O)c1ccccc1)NC1CCN(CC(O)C2COc3ccccc3O2)CC1 (stereo in doubt; 29) [listing 2 of 2 here]	Not significant	–	–	–	Not significant	–	Not significant	–
NC(=O)NC1CCN(CCc2c[nH]c3ccccc23)CC1	–	–	–	–	–	–	–	28
O=C(NC(=S)NC1CCN(CC(O)C2COc3ccccc3O2)CC1)c1ccc(Cl)cc1 (centres undefined)	Not significant	–	–	175 mmHg	Not significant	–	Not significant	–
O=C(NC1CCCCC1)NC1CCN(CC(O)C2COc3ccccc3O2)CC1 (centres undefined)	Not significant	26%	–	172 mmHg	Not significant	–	–	–
COc1ccc(NC(=O)NC2CCN(CCc3c[nH]c4ccccc34)CC2)cc1	–	–	–	–	–	–	–	27
O=C(NC(=O)c1ccccc1)NC1CCN(CC(=O)c2c[nH]c3ccccc23)CC1	Not significant	–	–	178 mmHg	Not significant	–	Not significant	–
Cc1cccc(NC(=O)NC2CCN(CCc3c[nH]c4ccccc34)CC2)c1	–	–	–	–	–	–	–	14
O=C(NC(=O)c1cccs1)NC1CCN(CCCC(=O)c2c[nH]c3ccccc23)CC1	Not significant	–	–	181 mmHg	Not significant	–	Not significant	–
O=C(Nc1ccccc1)NC1CCN(CC(O)C2COc3ccccc3O2)CC1 (stereo in doubt; 31) [listing 2 of 2 here]	–	35%	–	–	–	171 mmHg	–	–
Cc1cccc(NC(=O)NC2CCN(CCCC(=O)c3ccccc3)CC2)c1	–	–	–	–	–	–	–	21
N=C(NC(=O)c1ccccc1)NC1CCN(CCc2c[nH]c3ccccc23)CC1	Not significant	–	–	165 mmHg	Not significant	–	Not significant	–
O=C(NC(=O)c1cccs1)NC1CCN(CCCC(=O)c2ccccc2)CC1	Not significant	30%	–	190 mmHg	Not significant	–	–	–
O=C(NC(=O)c1ccccc1)NC1CCN(CC(O)c2ccccc2)CC1 (centres undefined)	Not significant	21%	–	182 mmHg	Not significant	–	–	–
N/C(S)=N/C1CCN(CCc2c[nH]c3ccccc23)CC1	Not significant	20%	–	189 mmHg	Not significant	–	–	–
COc1ccc(C(=O)NC(=O)NC2CCN(CC(O)C3COc4ccccc4O3)CC2)cc1 (centres undefined)	Not significant	–	–	165 mmHg	Not significant	–	Not significant	–
CN(/C(S)=N/c1ccccc1)C1CCN(CCc2c[nH]c3ccccc23)CC1	Not significant	–	–	172 mmHg	Not significant	–	Not significant	–
N=C(NC(=O)c1ccccc1)NC1CCN(CCCC(=O)c2ccccc2)CC1	Not significant	–	–	188 mmHg	Not significant	–	Not significant	–
O=C(NC(=O)c1ccccc1)NC1CCN(CC(=O)C2COc3ccccc3O2)CC1 (centres undefined)	Not significant	–	–	181 mmHg	Not significant	–	Not significant	–
O=C(Nc1ccccc1)NC1CCN(CCCC(=O)c2c[nH]c3ccccc23)CC1	Not significant	–	–	187 mmHg	Not significant	–	Not significant	–
O=C(NC(=O)c1ccc(F)cc1)NC1CCN(CC(O)C2COc3ccccc3O2)CC1 (centres undefined)	Not significant	17%	–	183 mmHg	Not significant	–	–	–

— ChEMBL document CHEMBL1121617, “Antihypertensive ureidopiperidines” (1980)
